# Assays:
# [1] = test system: CCl4-intoxicated Nep−/− mice; assay: Captopril or losartan co-treatment of CCl4-intoxicated Nep−/− mice; assay type: in vivo, mouse; details: losartan 5 mg/kg/day or captopril 4 mg/kg/day for four weeks, vs non-treated fibrotic Nep−/− mice, n = 6
# Procedure, shortened: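 Nep−/− mice (C57BL/6J background, male and female, 10–12 weeks) exposed to CCl4 at 1L/min three times weekly for four weeks, with phenobarbital 3.0 mg/kg/day in drinking water. Losartan or captopril co-treatment ran through the same four weeks. Sirius red-stained sections scored by morphometry; portal pressure recorded in mm Hg; hepatic Col1a1 mRNA by qPCR. Mean ± SEM.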
# [2] = test system: fibrotic WT (C57BL6/J) mice; assay: Entresto study: oral treatment of fibrotic WT mice; assay type: in vivo, mouse; details: oral 100 mg/kg for 14 days; fibrotic mice vs control
# Procedure, shortened: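 Male and female WT mice, 10–12 weeks, made fibrotic over 7 weeks by i.p. CCl4 plus either ethanol in drinking water or Western diet. Entresto tablet (49mg/51mg) crushed and resuspended in 0.9% NaCl; valsartan and sacubitril prepared the same way. Dosed orally for 14 days until sacrifice. Portal pressure measured at the end; hepatic Col1a1 mRNA also assessed. Mean ± SEM.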
# [3] = test system: primary mouse HSC (WT and Nep−/−); assay: mRNA expression; assay type: cell-based; details: NPY 1 nM, 24 h
# [4] = test system: primary HSCs from Nep−/− mice; assay: Immunofluorescence and confocal microscopy of collagen I and αSMA; assay type: cell-based, mouse; details: full-length NPY, 24 h
# Procedure, shortened: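 Primary Nep−/− HSCs, activated by at least one week of culture, were serum-starved 12 h. […] Cells were fixed in 4% paraformaldehyde and permeabilized with 1% Triton X-100, each 10 min at 37°C, then blocked 1 h in 1% BSA. Anti-collagen I (1:50) and anti-α-SMA (1:200) ran overnight at 4°C, secondaries (1:3000) 2 h, with DAPI counterstain. Confocal fluorescence was quantified from three independent experiments.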
# WT mice = assay: Intraperitoneal injection of NPYFL or its C-terminal fragments in WT mice; assay type: in vivo, mouse; details: i.p., 72 hours, n = 6/group
# primary Nep−/− HSCs = assay: Determination of cellular cAMP; assay type: cell-based, mouse; details: serum starved, full-length NPY 1 nM or mix of C-terminal fragments 30 μM, 30 min (methods), 24 h (Figure 4F), n = 3–4
# Procedure, shortened: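 HSCs isolated from WT and Nep−/− mice were cultured at least one week (fully activated) in DMEM/20% FBS with penicillin-streptomycin, in Zn- and EDTA-free buffers. […] Competitive cAMP ELISA, normalised to total protein; mean ± SEM.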
# [5] = test system: primary mouse HSC (WT and Nep−/−); assay: Collagen gel contraction assay; assay type: cell-based; details: primary mouse HSCs on collagen gels, NPY 0–100 nM, 0–48 h; Nep−/− vs WT
# Procedure, shortened: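 Primary HSCs were isolated from WT and Nep−/− mice and cultured at least one week until fully activated. 1 × 10^4 cells were embedded in 1 mg/mL collagen gels, in triplicate per group. […] Gel area was tracked from images taken at fixed camera distance over time, as % of initial surface; mean ± SEM, n = 3–6.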
# [6] = test system: primary mouse HSC (WT and Nep−/−); assay: Western blot of ROCK, p-moesin and p-ERK in primary HSCs; assay type: cell-based; details: NPY 1 nM, 24 h, compared with WT cells
# Procedure, shortened: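 Primary HSCs from WT and Nep−/− mice were cultured at least one week until fully activated. They were seeded at 300,000 cells/well in DMEM with 20% FBS, and buffers were free of Zn and EDTA. […] Protein was read by western blot with GAPDH as loading control.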
compound,measurement,setting,value
C[C@H](CS)C(=O)N1CCC[C@H]1C(=O)O [captopril],hepatic Col1a1 mRNA expression,[1],significantly reduced
same,portal pressure,[1],significantly reduced
CCCCc1nc(Cl)c(CO)n1Cc1ccc(-c2ccccc2-c2nn[nH]n2)cc1 [losartan],hepatic Col1a1 mRNA expression,[1],significantly reduced
same,portal pressure,[1],significantly reduced
CCOC(=O)[C@H](C)C[C@@H](Cc1ccc(-c2ccccc2)cc1)NC(=O)CCC(=O)O [sacubitril],"portal pressure, single components of Entresto",[2],Neither valsartan nor sacubitril were able to significantly reduce portal pressure
CCCCC(=O)N(Cc1ccc(-c2ccccc2-c2nnn[nH]2)cc1)[C@H](C(=O)O)C(C)C [valsartan],"portal pressure, single components of Entresto",[2],Neither valsartan nor sacubitril were able to significantly reduce portal pressure
Neuropeptide Y [NPY],Col1a1 mRNA level,[3]; Nep−/− HSCs,decreased
same,Tgfβ1 mRNA level,[3]; Nep−/− HSCs,decreased
same,Acta2 mRNA expression,"[3]; Nep−/− HSCs, compared with WT control",induced
same,Col1a1 mRNA level,[3]; WT HSCs,increased
same,Tgfβ1 mRNA level,[3]; WT HSCs,increased
same,αSMA expression (immunofluorescence),[4],increased
same,hepatic Acta2 mRNA expression,WT mice,significantly induced
same,"hepatic mRNA expression of the main fibrotic markers, Col1a1 and Tgfβ1",WT mice,induced
same,portal pressure,WT mice,increase
same,cAMP measurements (pmol cAMP per mg of total protein),primary Nep−/− HSCs,reduction
same,HSC contraction (decrease of gel surface),[5],induced more HSC contraction
same,ROCK protein and p-moesin expression (western blot),[6],increased further
